Test results reported in PMC5899023 (Nanomedicine : nanotechnology, biology, and medicine, 2018).
Several values for one entry are separate records, joined by “and”; a condition that tells them apart may be missing. Equal entries are not always repeated. Where two headings read alike, the source gives them in different places.

Legend:
[1] = tested on: FF2441 normal human fibroblast cell line; assay: MTS cell viability, FF2441; assay type: cell-based; conditions: FF2441, 72 h, read-out: IC50 FF2441
Outline: (§1)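 MTS viability assay. Cells were grown at 37°C in humidified 5% CO2: melanoma lines UACC 903 and 1205 Lu (BRAF V600E) or C8161.Cl9 and MelJuSo (BRAF wild type), or normal […]. 5×10³ cells/well were treated 48 h after seeding for 72 h with rising concentrations of free or nanoliposomal test compound (nanoliposomal: 10–100 μmol/L). IC50 came from 3 independent experiments; group values are averages across the lines.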

[2] = tested on: FOM103 normal melanocytes; assay: MTS cell viability, FOM103; assay type: cell-based; conditions: Melanocyte, 72 h, read-out: IC50 FOM103
Outline: as §1

cPLA2 [3] = conditions: various in-vitro studies; ref [13], [37]; cited from earlier work
[4] = mouse, in vivo
[5] = tested on: normal cells FOM103 and FF2441; assay: MTS cell viability, normal cells taken together; assay type: cell-based; conditions: FF2441, read-out: average IC50 for killing normal FOM103 and FF2441
Outline: as §1

Hemolytic activity = assay type: cell-based; conditions: human, human erythrocytes, 5% v/v suspension
Outline: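 Erythrocytes from fresh EDTA-anticoagulated human blood, separated at 1,500 rpm for 10 min at 4°C using PBS. A 5% v/v suspension in PBS was exposed to free or nanoliposomal test compound (10–40 μmol/L), ethanol or empty liposome (negative controls), or 1% Triton X-100, at 37°C for 60 min. After a 12,000 rpm spin, supernatant A540 was read. % hemolysis = sample A540 / Triton A540 × 100.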

UACC 903 xenograft = UACC 903 xenograft tumor growth in nude mice; assay type: in vivo; conditions: for % in-vivo tumor inhibition at day 21 in Nude mice: in DMSO, i.p.
Outline: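 Female athymic nude mice aged 3–4 weeks received 1×10⁶ UACC 903 cells in 0.2 mL DMEM/10% FBS subcutaneously above both rib cages. At day 8 (vascularized tumors of 50–75 mm³), mice were randomized (3/group, 2 tumors/mouse) and dosed daily i.p. with free test compound in DMSO (5 or 10 mg/kg) or DMSO vehicle for 3–4 weeks. Tumor dimensions and body weight were taken on alternate days; % inhibition was scored at day 21. Run twice independently.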

cPLA2 [6] = target: T1, cPLA2 (Homo sapiens, UniProt P47712); assay: cPLA2 activity assay; assay type: biochemical
T1 sequence (P47712 1-749): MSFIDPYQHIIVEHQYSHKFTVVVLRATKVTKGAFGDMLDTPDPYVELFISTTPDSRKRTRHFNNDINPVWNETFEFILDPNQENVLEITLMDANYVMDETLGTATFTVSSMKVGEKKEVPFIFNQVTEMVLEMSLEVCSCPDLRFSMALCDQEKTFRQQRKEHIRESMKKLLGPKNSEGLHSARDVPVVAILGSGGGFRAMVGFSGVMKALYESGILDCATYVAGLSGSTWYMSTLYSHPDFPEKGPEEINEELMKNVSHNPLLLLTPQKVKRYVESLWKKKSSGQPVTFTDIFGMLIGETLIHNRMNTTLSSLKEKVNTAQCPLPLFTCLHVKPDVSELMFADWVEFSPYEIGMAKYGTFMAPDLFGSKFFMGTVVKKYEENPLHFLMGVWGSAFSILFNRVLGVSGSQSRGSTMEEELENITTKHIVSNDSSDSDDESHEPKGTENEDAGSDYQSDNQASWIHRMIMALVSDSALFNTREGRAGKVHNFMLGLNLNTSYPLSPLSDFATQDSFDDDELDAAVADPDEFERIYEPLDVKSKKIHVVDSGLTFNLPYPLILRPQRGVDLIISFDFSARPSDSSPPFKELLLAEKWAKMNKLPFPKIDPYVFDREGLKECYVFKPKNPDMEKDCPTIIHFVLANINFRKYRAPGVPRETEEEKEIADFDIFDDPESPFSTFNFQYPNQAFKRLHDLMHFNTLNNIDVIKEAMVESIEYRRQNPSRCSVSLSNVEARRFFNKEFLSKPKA
Outline: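 Colorimetric cPLA2 assay (commercial kit) on UACC 903 lysate made in Hepes pH 7.4 with 1 mM EDTA. sPLA2 was removed by 30 kDa cutoff filtration and iPLA2 was blocked with bromoenol lactone. Lysate was treated with free or nanoliposomal test compound (0.5–10 μmol/L); DMSO or empty nanoliposome defined 100% activity. Arachidonoyl thio-PC substrate ran for 1 h, then DTNB was added and absorbance read at 414 nm.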

[7] = tested on: C8161.Cl9 melanoma cell line; assay: MTS cell viability, C8161.Cl9; assay type: cell-based; conditions: 72 h, read-out: IC50 C8161.Cl9
Outline: as §1

[8] = tested on: UACC 903 melanoma cell line; assay: MTS cell viability, UACC 903; assay type: cell-based; conditions: Homo sapiens, UACC-903, 72 h, read-out: IC50 UACC 903
Outline: as §1

[9] = tested on: 1205 Lu melanoma cell line; assay: MTS cell viability, 1205 Lu; assay type: cell-based; conditions: Homo sapiens, 72 h, read-out: IC50 1205 Lu
Outline: as §1

[10] = tested on: four melanoma cell lines (UACC 903, 1205 Lu, C8161.Cl9, MelJuSo); assay: MTS cell viability, melanoma cell lines taken together; assay type: cell-based
Outline: as §1

[11] = 14-day repeated dose study to identify the MTD; conditions: for % weight loss at day 14 in Swiss Webster mice: in DMSO, i.p. daily, 14 days

In the case of `CCCCC/C=C\C/C=C\C/C=C\C/C=C\CCCC(=O)C(F)(F)F` [ATK, Arachidonyl trifluoromethyl ketone], the IC50 [1] is given as 63.3 ± 10.3 µM, the IC50 [2] is given as 57.9 ± 10.4 µM and the “potency in inhibiting cPLA2 over sPLA2 and iPLA2” value (cPLA2 [3]) is given as 500 fold. For the same molecule, the “% weight loss at day 14 in Swiss Webster mice” value (“% weight loss” for short) [4] was “Animal mortality occurred”, the IC50 [5] was 60 µM and the hemolysis at 60 min (Hemolytic activity) was 2 to 3%. The hemolysis at 60 min, 40 μmol/L (Hemolytic activity) was 2.9%, the “% in-vivo tumor inhibition at day 21 in Nude mice” value (UACC 903 xenograft; 5 mg/kg body weight) was 12.9 ± 6.30% and the “% in-vivo tumor inhibition at day 21 in Nude mice” value (UACC 903 xenograft; 10 mg/kg body weight) was 32.5 ± 5.73%. The “changes in body weight of tumor-bearing mice” value (UACC 903 xenograft; 5 and 10 mg/kg i.p. daily in DMSO) was “did not show any significant changes in body weight”, the “reduction in tumor volume” value (UACC 903 xenograft; free ATK in DMSO, 5 and 10 mg/kg (MTD) i.p. daily, 3-4 weeks) was “approximately 30%” and the IC50 (cPLA2 [6]) was 1.85 µM. For the same molecule, the IC50 [7] was 18.6 ± 3.1 µM, the IC50 [8] was 26.3 ± 2.1 µM and the IC50 [9] was 26.1 ± 4.4 µM. For the same molecule, the “fold more effective at killing melanoma cells than normal cells” value ([10]; average melanoma versus average normal cells) was 3 fold, the IC50 ([10]; read-out: average IC50 for melanoma cells) was 22 µM and the “% weight loss” value ([11]; 5 mg/kg body weight) was “No weight loss”. The “% weight loss” value ([11]; 10 mg/kg body weight) was 3.1 ± 3.52%, the “% weight loss” value ([11]; 15 mg/kg body weight) was 14.5% and 14.5 ± 0.95% and the “% weight loss” value ([11]; 20 mg/kg body weight) was “Death in 10 days”. The “% weight loss” value ([11]; 30 mg/kg body weight) was “Death in 8 days” and the MTD at 14 days ([11]; Swiss Webster, mouse, in vivo, ip) was 10 mg/kg.
